Measurements gathered from unrelated publications.
Protocols differ between the studies behind these lines.
CDK6 with cyclin D3: Cyclin-dependent kinase 6, with cyclin D3 (CDK6, Homo sapiens, UniProt Q00534)
CDK6 with cyclin D1: Cyclin-dependent kinase 6, with cyclin D1 (CDK6, Homo sapiens, UniProt Q00534)

SMILES	target	test	setting	endpoint	result
CC(C)c1ccc(NC(=O)c2cccs2)c(-c2nc3ccccc3[nH]c2=O)c1	CDK6 with cyclin D3	enzyme activity, inhibitor	1 µM	activity vs control	114%
Cc1cnc(NC2CCOCC2)nc1-n1cnc(C(=O)NC(CN)c2cc(F)cc(Cl)c2)c1 (centres unmarked)	CDK6 with cyclin D3	enzyme activity, inhibitor, radiometric	1 µM	remaining activity	31%
O=C1Nc2ccc(Cl)cc2C1=Cc1cc(Cl)c(O)c(Cl)c1	CDK6 with cyclin D3	cell-free assay	0.5 µM	remaining signal	94.1%
CN1CC(Oc2cnc(C#N)cc2-c2ccn3nc(NC(=O)C4CC4)cc3c2)C1	CDK6 with cyclin D3	enzyme activity, inhibitor	1 µM	inhibition	-8%
CC(C)(O)[C@H]1CC[C@H](Nc2ccc3ncc(-c4cccc(C(F)(F)F)c4)n3n2)CC1	CDK6 with cyclin D3	enzyme activity, inhibitor	1 µM	remaining activity	96.4%
Cc1ccc(C(=O)NCc2ccsc2)cc1C#Cc1cn(C(C)C)c2ncnc(N)c12	CDK6 with cyclin D3	enzyme activity, inhibitor	1 µM	activity vs control	101%
Cc1ccc(Nc2nccc(N(C)c3ccc4c(C)n(C)nc4c3)n2)cc1S(N)(=O)=O	CDK6 with cyclin D3	enzyme activity, inhibitor	10 µM	inhibition	38%
CC(C)(C)c1nc2c(s1)c1nc(N)ncc1c1ccc(NS(=O)(=O)c3c(F)cccc3F)c(F)c12	CDK6 with cyclin D1	enzyme activity, inhibitor, radiometric	1 µM	remaining activity	113%
N#CCCc1ccc2c(c1)-c1[nH]c3ccc([N+](=O)[O-])cc3c1CC(=O)N2	CDK6 with cyclin D1	cell-free assay	0.5 µM	remaining signal	6.79%
O=C(Nc1cnn(-c2csc(C(=O)NC3COC3)c2)c1)Nc1c(F)cccc1Cl	CDK6 with cyclin D1	enzyme activity, inhibitor	5 µM	remaining activity	105%
CCCS(=O)(=O)Nc1ccc(F)c(C(=O)c2c[nH]c3ncc(-c4ccc(Cl)cc4)cc23)c1F	CDK6 with cyclin D3	enzyme activity, inhibitor	1 µM	inhibition	< 10%
O=C1NC(=O)c2cc(Nc3ccc(F)cc3)c(Nc3ccc(F)cc3)cc21	CDK6 with cyclin D3	cell-free assay	0.5 µM	remaining signal	89.9%
CC(C)(C)c1nc(-c2cccc(NS(=O)(=O)c3c(F)cccc3F)c2F)c(-c2ccnc(N)n2)s1	CDK6 with cyclin D3	enzyme activity, inhibitor, radiometric	1 µM	remaining activity	74%
CNC(=O)c1cc(Oc2ccc(NC(=O)Nc3ccc(Cl)c(C(F)(F)F)c3)cc2)ccn1	CDK6 with cyclin D3	enzyme activity, inhibitor	0.3 µM	inhibition	-11%
Cn1cnc(Br)c1C1=CN(c2ncnc3[nH]cnc23)CCS1	Cyclin-dependent kinase 6 (CDK6, Homo sapiens, UniProt Q00534)	enzyme activity, inhibitor, radiometric	2 µM	inhibition	40.4%
CCN(CC)CCNC(=O)c1c(C)[nH]c(/C=C2\C(=O)Nc3ccc(F)cc32)c1C	CDK6 with cyclin D3	enzyme activity, inhibitor	0.3 µM	inhibition	13%
O=C(Nc1cnn(-c2csc(C(=O)NC3COC3)c2)c1)Nc1ccccc1Cl	CDK6 with cyclin D1	enzyme activity, inhibitor	5 µM	remaining activity	95.4%
